# Measurements taken from ChEMBL document CHEMBL3112517, “Identification of dihydrostilbenes in Pholidota chinensis as a new scaffold for GABAA receptor modulators” (Bioorg Med Chem, 2014).
# Activity calls are given as the source filed them. No cut-off for these calls is given here.
# Species on record: Rattus norvegicus
# Test: Modulation of rat GABAA alpha1beta2gamma2S receptor expressed in Xenopus laevis oocytes assessed as potentiation of EC5 to 10 GABA-induced chloride ion current at holding potential -70 mV at 1 uM by two-microelectrode voltage clamp assay relative to GABA-treated control
# Assay type: cell-based
# Summary of the method: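 Stage V–VI oocytes injected with rat α1, β2 and γ2S cRNAs (1:1:10), kept at 18 °C in ND96 and recorded 1–5 days later at −70 mV. Bath: 90 mM NaCl, 1 mM KCl, 1 mM MgCl2, 1 mM CaCl2, 5 mM HEPES, pH 7.4. Compound from 100 mM DMSO stock co-applied with GABA EC3–10 by fast perfusion, final DMSO 1%. Enhancement = I(GABA+comp)/IGABA − 1.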
row,Structure (SMILES),Activity [%]
1,CN1C(=O)CN=C(c2ccccc2)c2cc(Cl)ccc21,231

# Species on record: Rattus norvegicus
# Test: Agonist activity rat GABAA alpha1beta2gamma2S receptor expressed in Xenopus laevis oocytes assessed as potentiation of GABA-induced chloride ion current at holding potential -70 mV at <100 uM compound treated prior to GABA challenge by two-microelectrode voltage clamp assay
# Assay type: cell-based
row,Structure (SMILES),Activity
1,COc1cc(CCc2ccc(OC)c(OC)c2)cc(OC)c1,inactive
2,COc1cc(O)cc(/C=C\c2cccc(O)c2)c1,inactive

# Species on record: Rattus norvegicus
# Test: Allosteric modulation of rat GABAA alpha1beta2gamma2S receptor expressed in Xenopus laevis oocytes assessed as potentiation of GABA-induced chloride ion current at holding potential -70 mV at 100 uM by two-microelectrode voltage clamp assay relative to GABA-treated control
# Assay type: cell-based
# Summary of the method: (§1)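 Stage V–VI Xenopus laevis oocytes were injected with 50 nL of rat α1, β2 and γ2S cRNA mixed 1:1:10 (about 300–3000 pg/nL per subunit), stored at 18 °C in ND96, and recorded on days 1–5. Two-electrode clamp was at −70 mV in pH 7.4 HEPES bath. Compound was applied by fast perfusion with GABA EC3–10, in 1% DMSO final. Enhancement = I(GABA+Comp)/IGABA − 1.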
row,Structure (SMILES),Activity [%]
1,Br[C@H](c1ccccc1)[C@@H](Br)c1ccccc1,-12.9
2,Oc1ccc(CCc2cc(O)cc(O)c2)cc1,162
3,COc1ccc(/C=C/c2ccc(OC)cc2)cc1,-24.8
4,Oc1cc(O)cc(CCc2ccc(O)c(O)c2)c1,86.3
5,Oc1ccc(/C=C/c2cc(O)cc(O)c2)cc1,122
6,CC(=O)Oc1ccc(/C=C/c2cc(OC(C)=O)cc(OC(C)=O)c2)cc1,123
7,COc1cc(/C=C/c2ccc(O)cc2)cc(OC)c1,212
8,c1ccc(CC(c2ccccc2)c2ccccc2)cc1,51.6
9,COc1cc(CCc2ccc(OC)c(OC)c2)cc(OC)c1,544
10,c1ccc(CCc2ccccc2)cc1,8.3
11,Oc1cc(O)cc(CCc2ccc(O)cc2O)c1,44.1
12,COc1ccc(CCc2ccccc2F)cc1,-16.8
13,C(=C\c1ccccc1)/c1ccccc1,-11.3
14,Oc1cc(O)cc(/C=C/c2ccc(O)c(O)c2)c1,-35.4
15,Oc1cc(O)cc(/C=C/c2ccc(O)cc2O)c1,-19.7
16,C(=C/c1ccccc1)/c1ccccc1,12.6
17,COc1cc(O)cc(/C=C\c2cccc(O)c2)c1,192
18,COc1ccc(CCc2ccc(OC)cc2)cc1,-20.9
19,CC(=O)Oc1ccc(CCc2cc(OC(C)=O)cc(OC(C)=O)c2)cc1,228
20,C(=C(c1ccccc1)c1ccccc1)c1ccccc1,-7.3
21,COc1ccc(/C=C/c2ccccc2F)cc1,-22.9
22,COc1cc(/C=C/c2ccc(OC)c(OC)c2)cc(OC)c1,101

# System: not listed separately
# Test: (§2) Allosteric modulation of rat GABAA alpha1beta2gamma2S receptor expressed in Xenopus laevis oocytes assessed as potentiation of EC3 to 10 GABA-induced chloride ion current at holding potential -70 mV by two-microelectrode voltage clamp assay
# Assay type: cell-based
# Summary of the method: as §1
row,Structure (SMILES),EC50 [µM]
1,COc1cc(CCc2ccc(OC)c(OC)c2)cc(OC)c1,20.2
2,COc1cc(O)cc(/C=C\c2cccc(O)c2)c1,176

# Species on record: Rattus norvegicus
# Test: as §2
# Assay type: cell-based
# Summary of the method: as §1
row,Structure (SMILES),Activity
1,COc1cc(CCc2ccc(OC)c(OC)c2)cc(OC)c1,Dose-dependent effect
2,COc1cc(O)cc(/C=C\c2cccc(O)c2)c1,Dose-dependent effect

# Species on record: Rattus norvegicus
# Test: Allosteric modulation of rat GABAA alpha1beta2gamma2S receptor expressed in Xenopus laevis oocytes assessed as potentiation of EC3 to 10 GABA-induced chloride ion current at holding potential -70 mV at 1 to 300 uM by two-microelectrode voltage clamp assay relative to GABA-treated control
# Assay type: cell-based
# Summary of the method: as §1
row,Structure (SMILES),Imax [%]
1,COc1cc(CCc2ccc(OC)c(OC)c2)cc(OC)c1,871

# Species on record: Rattus norvegicus
# Test: Allosteric modulation of rat GABAA alpha1beta2gamma2S receptor expressed in Xenopus laevis oocytes assessed as potentiation of EC3 to 10 GABA-induced chloride ion current at holding potential -70 mV at 500 uM by two-microelectrode voltage clamp assay relative to GABA-treated control
# Assay type: cell-based
# Summary of the method: as §1
row,Structure (SMILES),Imax [%]
1,COc1cc(O)cc(/C=C\c2cccc(O)c2)c1,787
